Experimental data of several laboratories.
Lines come from different studies, so protocols differ.
Target: Cholecystokinin receptor type A (CCKAR, Homo sapiens, UniProt P32238)
Sequence (P32238 1-428, as in one of the studies): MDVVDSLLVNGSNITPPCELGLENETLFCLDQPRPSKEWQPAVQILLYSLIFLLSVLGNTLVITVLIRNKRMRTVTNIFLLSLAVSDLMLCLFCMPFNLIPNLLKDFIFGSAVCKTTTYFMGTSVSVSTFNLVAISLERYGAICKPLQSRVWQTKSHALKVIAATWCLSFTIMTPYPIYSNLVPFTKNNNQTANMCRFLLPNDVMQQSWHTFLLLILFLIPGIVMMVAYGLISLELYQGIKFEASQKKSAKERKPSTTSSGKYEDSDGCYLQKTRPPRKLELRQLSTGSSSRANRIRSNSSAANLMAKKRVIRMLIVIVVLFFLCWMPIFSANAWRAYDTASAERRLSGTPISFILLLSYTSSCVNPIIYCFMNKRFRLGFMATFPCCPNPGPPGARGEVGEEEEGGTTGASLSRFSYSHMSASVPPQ

| SMILES | test | conditions | measurement | value |
| --- | --- | --- | --- | --- |
| O=C(Nc1cccnn1)N1CCN([C@@H]2CCOc3cc(C(F)(F)F)ccc32)CC1 | cell-free assay | 20 µM | inhibition | 20% |
| Nc1ncc(-c2nc(N3CCOCC3)nc(N3CCOCC3)n2)c(C(F)F)n1 | cell-free assay | 10 µM | remaining signal | 118% |
| CCN(CC)CCCC[C@H](NC(=O)[C@H](CC(C)C)NC(=O)[C@H](C)NC(=O)[C@H](Cc1ccccc1)NC(=O)c1ccc(C(C)(C)C)cc1)C(=O)N[C@@H](CO)C(=O)OC | ligand displacement, radioligand | 10 µM | remaining binding | 67.2% |
| C[C@H](C(=O)N[C@H]1COc2ccccc2[C@@H]1S(C)(=O)=O)c1ccc(F)cc1 | cell-free assay | 10 µM | inhibition | -11% |
| COc1ccc(S(=O)(=O)N2CCCCC2)cc1C | ligand displacement, radioligand | 10 µM | inhibition | < 30% |
| Clc1ccc2c(C3CCN(CCc4c[nH]c5ccccc45)CC3)c[nH]c2c1 | ligand displacement, radioligand | 10 µM | inhibition | 25% |
| CN(CCN1CCC(OC(=O)Nc2ccccc2-c2ccccc2)CC1)C(=O)c1ccc(CN2CCC(C(N)=O)CC2)cc1 | ligand displacement, radioligand | 1 µM | inhibition | 2% |
| c1ccc(C(NCCNC(c2ccccc2)c2ccccc2)c2ccccc2)cc1 | cell-free assay | 10 µM | inhibition | 7% |
| Cc1ncc(C)n2nc(/C=C/c3nc(N4CCCC4)cc(N4CCOCC4)n3)nc12 | ligand displacement | 10 µM | inhibition | -33% |
